Results as given in ChEMBL document CHEMBL3875213, “Quinolines: Microwave-assisted synthesis and their antifungal, anticancer and radical scavenger properties” (Bioorg Med Chem, 2017).
Converted amounts (≈) assume the structure as drawn. The source made the active and inactive calls. No cut-off for these calls is given here.

How the values were obtained:
Type in all cases: functional
Candida albicans [1] = test: Antifungal activity against Candida albicans ATCC 10231 incubated for 48 hrs under dark condition by broth microdilution assay; details: ATCC 10231, 48 h
Procedure, shortened: (§1)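 Broth microdilution per CLSI M27-A3 in RPMI-1640. Inocula adjusted to 1-5 x 10^3 CFU/mL. Stocks in DMSO (≤1%), final 3.9-250.0 µg/mL. Incubated 48 h at 30 °C in a moist, dark chamber, read at OD 405. % inhibition computed from growth and sterility control wells, run in triplicate. MIC80/MIC50 taken from four-parameter logistic concentration-response curves; amphotericin B as positive control.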

Candida albicans [2] = test: Growth inhibition of Candida albicans ATCC 10231 at 250 ug/ml incubated for 48 hrs under dark condition by broth microdilution assay relative to amphotericin B; details: ATCC 10231, 48 h, read-out: GI
Procedure, shortened: (§2)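 Yeast broth microdilution (CLSI M27-A3), RPMI-1640, inoculum 1-5 x 10^3 CFU/mL, DMSO ≤1%, 48 h at 30 °C in a moist, dark chamber. […]. Triplicate; amphotericin B as positive control.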

Candida albicans [3] = test: Growth inhibition of Candida albicans ATCC 10231 at 62.5 ug/ml incubated for 48 hrs under dark condition by broth microdilution assay relative to amphotericin B; details: ATCC 10231, 48 h, read-out: GI; procedure, shortened: as §2
Candida albicans [4] = test: Growth inhibition of Candida albicans ATCC 10231 at 31.25 ug/ml incubated for 48 hrs under dark condition by broth microdilution assay relative to amphotericin B; details: ATCC 10231, 48 h, read-out: GI; procedure, shortened: as §2
Candida albicans [5] = test: Growth inhibition of Candida albicans ATCC 10231 at 15.62 ug/ml incubated for 48 hrs under dark condition by broth microdilution assay relative to amphotericin B; details: ATCC 10231, 48 h, read-out: GI; procedure, shortened: as §2
Candida albicans [6] = test: Growth inhibition of Candida albicans ATCC 10231 at 3.9 ug/ml incubated for 48 hrs under dark condition by broth microdilution assay relative to amphotericin B; details: ATCC 10231, 48 h, read-out: GI; procedure, shortened: as §2
[7] = Antifungal activity against Cryptococcus neoformans ATCC 32264 incubated for 48 hrs under dark condition by broth microdilution assay; procedure, shortened: as §1
Candida albicans [8] = test: Growth inhibition of Candida albicans ATCC 10231 at 7.81 ug/ml incubated for 48 hrs under dark condition by broth microdilution assay relative to amphotericin B; details: ATCC 10231, 48 h, read-out: GI; procedure, shortened: as §2
Candida albicans [9] = test: Growth inhibition of Candida albicans ATCC 10231 at 125 ug/ml incubated for 48 hrs under dark condition by broth microdilution assay relative to amphotericin B; details: ATCC 10231, 48 h, read-out: GI; procedure, shortened: as §2
[10] = Antioxidant activity assessed as DPPH radical scavenging activity at 160 uM incubated for 30 mins under dark condition
Procedure, shortened: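 Compound at 160 µM incubated with 100 µM DPPH in ethanolic medium, stirred in the dark for 30 min, read at 517 nm. Resveratrol as positive control. Three independent experiments, each in triplicate.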

[11] = Antioxidant activity assessed as fluorescent light-induced superoxide anion scavenging activity at 160 uM incubated for 10 mins by nitroblue tetrazolium dye based assay
Procedure, shortened: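 Superoxide generated photochemically in 50 mM phosphate buffer pH 7.8 with 13 mM L-methionine, 75 µM nitroblue tetrazolium, 100 µM EDTA and 2 µM riboflavin. Compound at 160 µM. 10 min at 25 °C under fluorescent light; dark controls. Read at 575 nm. Resveratrol as positive control; three independent experiments in triplicate.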

[12] = Antioxidant activity assessed as fluorescent light-induced superoxide anion scavenging activity incubated for 10 mins by nitroblue tetrazolium dye based assay
Procedure, shortened: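 Riboflavin/light superoxide system: 50 mM phosphate pH 7.8, 13 mM L-methionine, 75 µM NBT, 100 µM EDTA, 2 µM riboflavin, compound 0-200 µg/mL. Fluorescent light for 10 min at 25 °C, dark controls, scavenging measured at 575 nm. Resveratrol as reference.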

[13] = Antioxidant activity assessed as DPPH radical scavenging activity incubated for 30 mins under dark condition
Procedure, shortened: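 DPPH (100 µM) in ethanolic medium, stirred 30 min in the dark, absorbance at 517 nm. Compound varied from 0 to 160 µg/mL to find the concentration scavenging 50% of radicals. Three independent experiments, each in triplicate.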

SMILES	MIC50 (Candida albicans [1]) [µg/mL]	MIC80 (Candida albicans [1]) [µg/mL]	MIC50 [7] [µg/mL]	MIC80 [7] [µg/mL]	inhibition of growth at 250 µg/mL (Candida albicans [2]) [%]	inhibition of growth at 62.5 µg/mL (Candida albicans [3]) [%]	inhibition of growth at 31.25 µg/mL (Candida albicans [4]) [%]	inhibition of growth at 15.62 µg/mL (Candida albicans [5]) [%]	inhibition of growth at 3.9 µg/mL (Candida albicans [6]) [%]	inhibition of growth at 7.81 µg/mL (Candida albicans [8]) [%]	inhibition of growth at 125 µg/mL (Candida albicans [9]) [%]	Activity [10]	Activity [11]	SC50 [12] [µM]	SC50 [13] [µM]
FC(F)(F)c1cc2nc(-c3ccccc3)cc(-c3ccccc3)c2cc1Cl	250 (≈ 651 µM)	> 250	250 (≈ 651 µM)	> 250	54.1	15.7	9.41	5.36	0	3.5	25.7	–	–	–	–
Fc1ccc2nc(-c3ccccc3)cc(-c3ccccc3)c2c1	250 (≈ 835 µM)	> 250	> 250	> 250	67.5	18.4	11.8	4.27	0	2.01	34.2	–	< 10%	–	–
Oc1ccc(/C=C/c2cc(O)cc(O)c2)cc1	–	–	–	–	–	–	–	–	–	–	–	Active	Active	255	8.2
C[C@@H]1[C@H](O)[C@@H](C)/C=C/C=C/C=C/C=C/C=C/C=C/C=C/[C@H](O[C@@H]2O[C@H](C)[C@@H](O)[C@H](N)[C@@H]2O)C[C@@H]2O[C@](O)(C[C@@H](O)C[C@@H](O)[C@H](O)CC[C@@H](O)C[C@@H](O)CC(=O)O[C@H]1C)C[C@H](O)[C@H]2C(=O)O [AMPHOTERICIN B]	0.06 (≈ 0.0649 µM)	0.12 (≈ 0.13 µM)	0.12 (≈ 0.13 µM)	0.25 (≈ 0.271 µM)	–	–	–	–	–	–	–	–	–	–	–
Oc1ccc2nc(-c3ccccc3)cc(-c3ccccc3)c2c1	250 (≈ 841 µM)	> 250	125 (≈ 420 µM)	250 (≈ 841 µM)	12.2	0	0	0	0	0	3.51	70 to 85%	Active	> 250	> 250
O=[N+]([O-])c1ccc2nc(-c3ccccc3)cc(-c3ccccc3)c2c1	> 250	> 250	125 (≈ 383 µM)	250 (≈ 766 µM)	36.1	5.93	1.57	0	0	0	15.4	45 to 55%	Active	> 250	104
CC(C)(C)c1ccc2nc(-c3ccccc3)cc(-c3ccccc3)c2c1	> 250	> 250	3.9 (≈ 11.6 µM)	15.6 (≈ 46.2 µM)	7.81	0	0	0	0	0	1.84	–	50%	> 250	> 250
O=[N+]([O-])c1ccc(-c2cc(-c3ccccc3)c3cc(Br)ccc3n2)cc1	> 250	> 250	> 250	> 250	18.2	4.28	4.01	2.64	0	1.55	5.11	40%	Active	–	–
COc1ccc(-c2cc(-c3ccccc3)c3cc(Br)ccc3n2)cc1	> 250	> 250	> 250	> 250	10.6	4.57	4.5	4.06	0	0	8.32	–	Active	–	–
Clc1ccc2nc(-c3ccccc3)cc(-c3ccccc3)c2c1	> 250	> 250	15.6 (≈ 49.4 µM)	> 250	89.8	33.1	20	14	0	8.07	53.9	–	< 10%	–	–

Second part, led by results:

MIC50 (Candida albicans [1]) [µg/mL]	MIC80 (Candida albicans [1]) [µg/mL]	MIC50 [7] [µg/mL]	MIC80 [7] [µg/mL]	SMILES	inhibition of growth at 250 µg/mL (Candida albicans [2]) [%]	inhibition of growth at 62.5 µg/mL (Candida albicans [3]) [%]	inhibition of growth at 31.25 µg/mL (Candida albicans [4]) [%]	inhibition of growth at 15.62 µg/mL (Candida albicans [5]) [%]	inhibition of growth at 3.9 µg/mL (Candida albicans [6]) [%]	inhibition of growth at 7.81 µg/mL (Candida albicans [8]) [%]	inhibition of growth at 125 µg/mL (Candida albicans [9]) [%]	Activity [10]	Activity [11]	SC50 [12] [µM]	SC50 [13] [µM]
250 (≈ 816 µM)	> 250	125 (≈ 408 µM)	250 (≈ 816 µM)	N#Cc1ccc2nc(-c3ccccc3)cc(-c3ccccc3)c2c1	69.9	19.7	12.7	9.26	0	8.25	39	70 to 85%	Active	220	19.5
125 (≈ 337 µM)	125 (≈ 337 µM)	7.8 (≈ 21 µM)	15.6 (≈ 42 µM)	COc1cc2nc(-c3ccccc3)cc(-c3ccccc3)c2c(OC)c1OC	100	20.7	8.13	6.76	0	6.81	86.7	70 to 85%	Active	> 250	18.9
> 250	> 250	15.6 (≈ 52.5 µM)	> 250	Oc1ccc2c(-c3ccccc3)cc(-c3ccccc3)nc2c1	53.9	21.2	12.8	80.4	0	0	29.9	70 to 85%	–	–	–
250 (≈ 763 µM)	> 250	15.6 (≈ 47.6 µM)	31.2 (≈ 95.3 µM)	CSc1ccc2nc(-c3ccccc3)cc(-c3ccccc3)c2c1	66.3	21.7	16	11.2	4.72	11.2	39.2	–	Active	–	–
250 (≈ 768 µM)	> 250	250 (≈ 768 µM)	> 250	O=C(O)c1ccc2nc(-c3ccccc3)cc(-c3ccccc3)c2c1	57.5	22.6	11.9	7.19	0	5.63	34.6	–	Active	–	–
> 250	> 250	250 (≈ 716 µM)	250 (≈ 716 µM)	FC(F)(F)c1ccc2nc(-c3ccccc3)cc(-c3ccccc3)c2c1	20.1	8.77	7.83	3.65	0	2.81	14	45 to 55%	–	> 250	261
